Experimental data as given in ChEMBL document CHEMBL1153770, “Chemical constituents of Heteroplexis micocephala” (J Nat Prod, 2009).
pIC50: −log10 of the molar value. Activity calls are given as the source filed them. No cut-off for these calls is given here.

Tests used:
[1] = system: Human immunodeficiency virus 1; test: Antiviral activity against HIV1 NL4-3 co-transfected with VSV glycoprotein plasmid in human 293T cells after 48 hrs by luciferase reporter gene assay; format: functional, organism-based; conditions: for IC50: 293t; for pIC50: Human immunodeficiency virus 1, NL4-3, HEK-293T, 48 h, read-out: IC50
Procedure, shortened: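 Env-deficient pNL4-3.luc.R-E- HIV-1 vector pseudotyped with VSV-G, made by co-transfecting 293T cells, quantified by p24 ELISA and diluted to 0.2 ng p24/mL. Target 293T cells were seeded at 6 × 10^4 per well one day before infection. Compounds were preincubated with cells 15 min before adding virus, with a solvent-only blank. Cells were lysed 48 h post-infection.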

Rattus norvegicus = species: Rattus norvegicus; test: Antiinflammatory activity in rat PMNCs assessed as inhibition of platelet activating factor-induced beta-glucuronidase release at 10 uM treated 15 mins before PAF challenge after 10 mins; format: functional
A2780 = test: Cytotoxicity against human A2780 cells after 96 hrs by MTT assay; format: functional, cell-based; conditions: for IC50: a2780; for pIC50: Homo sapiens, A2780, 96 h, read-out: IC50
Liver microsomes = test: Antioxidant activity in rat liver microsomes assessed as inhibition of Fe(2+)-cystine-induced lipid peroxidation at 10 uM pretreated for 15 mins before Fe2+ challenge after 15 mins by TBA assay; format: functional; conditions: Microsome
[2] = target: T1, Tyrosine-protein phosphatase non-receptor type 1 (Homo sapiens) (UniProt P18031); test: Inhibition of GST-tagged human recombinant PTP1B assessed as paranitrophenol accumulation at 10 uM after 10 mins by spectrophotometry
T1 sequence (whole entry): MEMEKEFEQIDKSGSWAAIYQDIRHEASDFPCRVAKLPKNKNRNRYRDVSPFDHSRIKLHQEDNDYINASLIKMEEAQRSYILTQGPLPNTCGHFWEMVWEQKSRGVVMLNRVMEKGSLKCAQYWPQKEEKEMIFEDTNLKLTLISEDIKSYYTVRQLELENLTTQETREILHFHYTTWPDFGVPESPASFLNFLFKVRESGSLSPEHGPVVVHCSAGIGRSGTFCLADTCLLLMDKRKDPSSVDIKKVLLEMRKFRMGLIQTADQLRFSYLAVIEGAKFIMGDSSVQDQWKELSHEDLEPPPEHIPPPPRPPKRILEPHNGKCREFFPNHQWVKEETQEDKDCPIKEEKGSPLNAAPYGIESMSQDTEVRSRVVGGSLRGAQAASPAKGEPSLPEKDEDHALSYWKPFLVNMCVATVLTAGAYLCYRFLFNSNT

PC-12 = test: Neuroprotective activity against glutamate-induced rat PC12 cell death at 10 uM pretreated for 24 hrs before glutamate challenge after 24 hrs by MTT assay; format: functional, cell-based

| Structure (SMILES) | IC50 [1] | Activity (Rattus norvegicus) | IC50 (A2780) | Activity (Liver microsomes) | Activity [2] | Activity (PC-12) | pIC50 [1] | pIC50 (A2780) |
| --- | --- | --- | --- | --- | --- | --- | --- | --- |
| CC(C)=C[C@@H]1OC(=O)/C(=C/CC/C(C)=C/CCC2=CC(=O)OC2)[C@@H]1O [HETEROPLEXISOLIDE C] | Not Active | inactive | Not Active | inactive | inactive | inactive | – | – |
| CC(C)=C[C@@H]1C/C(=C\CC/C(C)=C/CCC2=CC(=O)OC2)C(=O)O1 [HETEROPLEXISOLIDE A] | Not Active | inactive | Not Active | inactive | inactive | inactive | – | – |
| C/C=C(/C)C(=O)OC/C=C/c1cc(OC)c(OC)c(OC)c1 | Not Active | inactive | Not Active | inactive | inactive | inactive | – | – |
| C/C=C(/C)C(=O)OC/C=C/c1cc(OC)c(OC(=O)/C(C)=C\C)c(OC)c1 | – | inactive | Not Active | inactive | inactive | inactive | 5.39 | – |
| CC(C)=C[C@@H]1OC(=O)[C@H](/C=C/C/C(C)=C/CCC2=CC(=O)OC2)[C@@H]1O [HETEROPLEXISOLIDE D] | Not Active | inactive | – | inactive | inactive | inactive | – | 5.36 |
| CC[C@@]1(O)C(=O)OCc2c1cc1n(c2=O)Cc2cc3ccccc3nc2-1 [CAMPTOTHECIN] | – | – | – | – | – | – | – | 6.55 |
| C/C1=C/CC(C)(C)[C@@H]2CC[C@](C)(O)/C2=C/C1=O | Not Active | inactive | Not Active | inactive | inactive | inactive | – | – |
| C/C=C(/C)C(=O)OC/C=C/c1cc(OC)c(OC(=O)[C@@H](C)CC)c(OC)c1 | Not Active | inactive | Not Active | inactive | inactive | inactive | – | – |
| CCOC(C)(C)CC(=O)c1cc(C(C)=O)ccc1OC | Not Active | inactive | Not Active | inactive | inactive | inactive | – | – |
| CC(=O)CC/C=C1\C[C@@H](C=C(C)C)OC1=O [HETEROPLEXISOLIDE E] | Not Active | inactive | Not Active | inactive | inactive | inactive | – | – |
| Cc1cn([C@H]2C[C@H](N=[N+]=[N-])[C@@H](CO)O2)c(=O)[nH]c1=O [ZIDOVUDINE] | – | – | – | – | – | – | 7.32 | – |
| C=C(CC/C=C1\C[C@@H](C=C(C)C)OC1=O)C(O)CCC1=CC(=O)OC1 (stereo not given in full) [HETEROPLEXISOLIDE B] | Not Active | inactive | Not Active | inactive | inactive | inactive | – | – |
| COc1ccc(C(C)=O)cc1C(=O)CC(C)(C)O | Not Active | inactive | Not Active | inactive | inactive | inactive | – | – |
| C/C1=C/CC(C)(C)[C@@H]2CC[C@@](C)(O)/C2=C/C1=O | Not Active | inactive | Not Active | inactive | inactive | inactive | – | – |
| C[C@]12C[C@@H](c3ccoc3)OC(=O)[C@@H]1CC[C@@]13COC(=O)[C@@H]1C=CC(=O)[C@H]23 [8-EPIRHYNCHOSPERIN A] | Not Active | inactive | Not Active | inactive | inactive | inactive | – | – |
